In ChEMBL document CHEMBL1144656, “Synthesis and biological evaluation of nitric oxide-releasing derivatives of oleanolic acid as inhibitors of HepG2 cell apoptosis” (2007):
Calls of active or inactive are those of the source. The rule behind the calls is not given here.

Columns and labels:
[1] = test system: HepG2; assay: Inhibition of anti-Fas induced apoptosis in human HepG2 cells at 10 nM by LDH assay; type: functional, cell-based
Outline: (§1)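 HepG2 cells, 10^4/well in triplicate, in phenol-red-free DMEM with 4% FCS and 2 µg/ml cycloheximide. Apoptosis induced with anti-Fas (CH-11 at 50 ng/ml or DX2 at 1.5 µg/ml) with or without test agent, 18 h at 37 °C, 5% CO2. Supernatant LDH activity read at O.D. 490/650. Untreated cells and 1% Triton X-100 served as 0% and 100% cytotoxicity references for % protection. Means of three independent experiments.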

[2] = Production of nitric oxide by in vitro Griess assay; type: functional
Outline: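 NO release estimated as nitrite by Griess reaction in vitro: chromophore formed for 10 min at 30 °C, absorbance at 540 nm, reported as ng/ml.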

[3] = species on record: Homo sapiens; assay: Protective effect on anti-Fas induced apoptosis in human Hep3b p53-/- cells 10 nM by LDH assay; type: functional, cell-based
[4] = species on record: Homo sapiens; assay: Protective effect on anti-Fas induced apoptosis in human Hep3b p53-/- cells 0.1 uM by LDH assay; type: functional, cell-based
[5] = test system: HepG2; assay: Inhibition of anti-Fas induced apoptosis in human HepG2 cells at 0.1 nM by LDH assay; type: functional, cell-based; outline: as §1
[6] = species on record: Homo sapiens; assay: Protective effect on anti-Fas induced apoptosis in human Hep3b p53-/- cells 0.1 nM by LDH assay; type: functional, cell-based
[7] = test system: Rattus norvegicus; assay: Inhibition of CCl4-induced hepatic fibrosis in rat at 128 mg/kg, po; type: functional, organism-based; set-up: dose 128 mg/kg
[8] = test system: Rattus norvegicus; assay: Inhibition of CCl4-induced liver damage in rat at 128 mg/kg, po; type: functional, organism-based; set-up: dose 128 mg/kg
[9] = test system: HepG2; assay: Protective effect on anti-Fas induced apoptosis in human HepG2 cells by LDH assay; type: functional; outline: as §1
[10] = species on record: Homo sapiens; assay: Protective effect on anti-Fas induced apoptosis in human Hep3b p53-/- cells 1 nM by LDH assay; type: functional, cell-based
[11] = test system: HepG2; assay: Inhibition of anti-Fas induced apoptosis in human HepG2 cells at 1 nM by LDH assay; type: functional, cell-based; outline: as §1
[12] = test system: HepG2; assay: Inhibition of anti-Fas induced apoptosis in human HepG2 cells at 0.1 uM by LDH assay; type: functional, cell-based; outline: as §1

## CC1(C)CC[C@]2(C(=O)Oc3ccc(/C=C/C(=O)OCCCO[N+](=O)[O-])cc3)CC[C@]3(C)C(=CC[C@@H]4[C@@]5(C)CC[C@H](OC(=O)C(F)(F)F)C(C)(C)[C@@H]5CC[C@]43C)[C@@H]2C1
[1]
  Activity: Active
[2]
  Activity: 18 ng/mL
[3]
  Activity: Active

## COc1cc(C(=O)OCCCCO[N+](=O)[O-])ccc1OC(=O)[C@]12CCC(C)(C)C[C@H]1C1=CC[C@@H]3[C@@]4(C)CC[C@H](OC(=O)C(F)(F)F)C(C)(C)[C@@H]4CC[C@@]3(C)[C@]1(C)CC2
[2]
  Activity: 28 ng/mL

## CC1(C)CC[C@]2(C(=O)Oc3ccc(/C=C/C(=O)OCCCCO[N+](=O)[O-])cc3)CC[C@]3(C)C(=CC[C@@H]4[C@@]5(C)CC[C@H](OC(=O)C(F)(F)F)C(C)(C)[C@@H]5CC[C@]43C)[C@@H]2C1
[2]
  Activity: 20 ng/mL
[4]
  Activity: Active

## COc1cc(/C=C/C(=O)OCCCO[N+](=O)[O-])ccc1OC(=O)[C@]12CCC(C)(C)C[C@H]1C1=CC[C@@H]3[C@@]4(C)CC[C@H](OC(=O)C(F)(F)F)C(C)(C)[C@@H]4CC[C@@]3(C)[C@]1(C)CC2
[5]
  Activity: Active
[2]
  Activity: 12 ng/mL
[6]
  Activity: Active
[7]
  Activity: Active
[8]
  Activity: Active

## COc1cc(/C=C/C(=O)OCCCCO[N+](=O)[O-])ccc1OC(=O)CC[C@@H](C)[C@H]1CC[C@H]2[C@H]3C(CC[C@]12C)[C@@]1(C)CC[C@@H](O)C[C@H]1C[C@@H]3O (stereo partly drawn)
[9]
  Activity: 33.4%

## COc1cc(/C=C/C(=O)OCCCCO[N+](=O)[O-])ccc1OC(=O)[C@]12CCC(C)(C)C[C@H]1C1=CC[C@@H]3[C@@]4(C)CC[C@H](OC(=O)C(F)(F)F)C(C)(C)[C@@H]4CC[C@@]3(C)[C@]1(C)CC2
[10]
  Activity: Active
[11]
  Activity: Active
[2]
  Activity: 12 ng/mL

## COc1cc(/C=C/C(=O)OCCCCCCO[N+](=O)[O-])ccc1OC(=O)[C@]12CCC(C)(C)C[C@H]1C1=CC[C@@H]3[C@@]4(C)CC[C@H](OC(=O)C(F)(F)F)C(C)(C)[C@@H]4CC[C@@]3(C)[C@]1(C)CC2
[12]
  Activity: Active
[2]
  Activity: 21 ng/mL
[4]
  Activity: Active
